This passage reports Activity results from ChEMBL document CHEMBL5712902, “Enhanced Anti-lymphoma Activity of CAR19-iNKT Cells Underpinned by Dual CD19 and CD1d Targeting” (Cancer Cell, 2018).

Structures are written as SMILES. The source made the active and inactive calls. The rule behind the calls is not given here.

Series [1] has as its system U-266. The series can be described thus: Upregulation of CD1D mRNA expression in human U-266 cells at 10^-6 M upto 96 hrs by RT-PCR analysis. The following applies: dose 1.0 10^-6M. The class given is functional, cell-based. The procedure, abridged:
(§1)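 U266 cells were harvested in exponential growth and treated with 10^-6 M ATRA, 10^-6 M GSK343, or both, each diluted from a 1 mM 1000x PBS stock. Vehicle control was 0.01% DMSO. Incubation ran up to 96 hr, then CD1D mRNA was read by RT-PCR or CD1d protein by flow cytometry at set time points.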

In series [2] the test system is U-266. The series can be described thus: Upregulation of CD1D protein expression in human U-266 cells at 10^-6 M upto 96 hrs by flow cytometric analysis. Particulars: dose 1.0 10^-6M. The class given is functional, cell-based. The procedure, abridged: as §1
Series [3] can be described thus: Cytotoxicity against human CLL cells assessed as reduction in cell viability at 10^-6 M after 48 to 96 hrs by tryphan blue assay. The class given is toxicity, cell-based. Particulars: 1 µM, time 48-96 hrs, dose 1 10^-6M.
Series [4] deals with U-266. The series can be described thus: Upregulation of CD1D mRNA expression in human U-266 cells at 10^-6 M upto 96 hrs in presence of GSK343 by RT-PCR analysis. It is filed as functional, cell-based. The following applies: dose 1.0 10^-6M. The procedure, abridged:
as §1

The test system of series [5] is CLL cell. Nature of the series: Upregulation of CD1D mRNA expression in human CLL cells at 10^-6 M upto 96 hrs by RT-PCR analysis. Particulars: dose 1.0 10^-6M. It is filed as functional, cell-based. The essentials:
(§2)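 Primary CLL cells were treated with 10^-6 M ATRA, freshly prepared in DMSO, protected from light and diluted to a 1 mM 1000x stock in PBS. Vehicle control was 0.01% DMSO. Cells were incubated for up to 96 hr, then CD1d was read by RT-PCR for mRNA or flow cytometry for surface protein at set time points.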

Series [6] has as its system CLL cell. Nature of the series: Upregulation of CD1D protein expression in human CLL cells at 10^-6 M upto 96 hrs by flow cytometric analysis. It is filed as functional, cell-based. The following applies: dose 1.0 10^-6M. The procedure, abridged:
as §2

For series [7], the system named is U-266. Nature of the series: Upregulation of CD1D protein expression in human U-266 cells at 10^-6 M upto 96 hrs in presence of GSK343 by flow cytometric analysis. It is filed as functional, cell-based. The following applies: dose 1.0 10^-6M. The procedure, abridged:
as §1

As for `CCCc1cc(C)[nH]c(=O)c1CNC(=O)c1cc(-c2ccnc(N3CCN(C)CC3)c2)cc2c1cnn2C(C)C`, the result in the series with U-266 [1] and with U-266 [2] was inactive.

Consider `CC1=C(/C=C/C(C)=C/C=C/C(C)=C/C(=O)O)C(C)(C)CCC1` [TRETINOIN], for which, in series [3], the Activity result is recorded as “Non-Toxic”. Also, the outcome in the series on U-266 [4], in the series with CLL cell [5], with CLL cell [6] and in the series on U-266 [7] was Active.
